The campaign covered roughly 20,000 compounds. About 25 (0.1%) were called active.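 The calls were made as follows: active = mean replicate protection from cytokine-induced ATP loss at least 50% and at least 75% of replicates each reaching 50%; inconclusive = meets only one of the two criteria, mean or replicate share; inactive = fails both the mean and replicate share criteria.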 The full list was thinned out, with actives kept by preference.

This assay can be described thus: protection of INS-1E cells from cytokine death, primary screen, ATP luminescence, single point (AID 488910). Conditions: INS-1E cytokine-induced death, 48 h, at 10 µM, hits give high values, normalised: neutral wells 0, positive control 100. In short, it runs like this: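 Assay system – rat INS-1E insulinoma cell line · Quantity – 8000 cells per well · Buffer or medium – RPMI without phenol red, 5% FBS · Schedule – 48 h co-treatment, 10 min post-lysis read · Technique – luminescent ATP assay (CellTiter-Glo)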
Turning to `C[C@H]1CN([C@@H](C)CO)C(=O)c2cccc(NC(=O)Nc3ccccc3)c2O[C@H]1CN(C)S(=O)(=O)c1ccc(Cl)cc1`, the protection from cytokine-induced ATP loss is -12.7% (inactive).
Then `C[C@@H]1CN([C@H](C)CO)C(=O)c2cccc(NS(=O)(=O)c3ccc(F)cc3)c2O[C@@H]1CN(C)C(=O)Nc1ccc(C(F)(F)F)cc1`, with -38% (inactive); and `COc1ccc(NC(=O)Nc2ccc3c(c2)C(=O)N([C@H](C)CO)C[C@H](C)[C@@H](CN(C)C(=O)Nc2ccc4c(c2)OCO4)O3)cc1`, with 3.11% (inactive).
For `C[C@H](CO)N1C[C@H](C)[C@H](CN(C)CC2CC2)Oc2ccc(NC(=O)CCN3CCOCC3)cc2C1=O` the value was -6.34% (inactive); for `COc1ccc(NC(=O)Nc2cccc3c2O[C@H](CN(C)S(=O)(=O)c2ccc(F)cc2)[C@H](C)CN([C@H](C)CO)C3=O)cc1`, -2.75% (inactive).
Regarding `COc1cc(/C=N\NC(=O)CCCCCCC(=O)NO)c(Br)cc1O`, the protection from cytokine-induced ATP loss was 77.6% (active).
For `C[C@H](CO)N1C[C@H](C)[C@H](CN(C)C(=O)Nc2ccc(C(F)(F)F)cc2)Oc2ccc(NS(=O)(=O)c3cn(C)cn3)cc2CC1=O` the value was 19% (inactive); for `Cc1ccc(S(=O)(=O)Nc2ccc3c(c2)C(=O)N([C@@H](C)CO)C[C@@H](C)[C@H](CN(C)CC2CC2)O3)cc1`, -3.86% (inactive).
For `Cc1ccc(S(=O)(=O)Nc2ccc3c(c2)CC(=O)N([C@@H](C)CO)C[C@H](C)[C@H](CN(C)Cc2ccccc2)O3)cc1` the value was 12.2% (inactive).
Then `C[C@@H]1CN([C@@H](C)CO)C(=O)c2cccc(NS(=O)(=O)c3ccc(F)cc3)c2O[C@H]1CN(C)S(=O)(=O)c1cccs1`, with 2.23% (inactive); and `C[C@H]1CN([C@@H](C)CO)C(=O)c2cc(NC(=O)C3CCCCC3)ccc2O[C@H]1CN(C)S(=O)(=O)c1cn(C)cn1`, with 2.64% (inactive).
Consider `CC(C)NC(=O)N(C)C[C@H]1Oc2c(NS(C)(=O)=O)cccc2C(=O)N([C@@H](C)CO)C[C@H]1C`, for which the protection from cytokine-induced ATP loss is 12.8% (inactive).
In the case of `COc1ccc(NC(=O)N(C)C[C@H]2Oc3ccc(N(C)C)cc3C(=O)N([C@@H](C)CO)C[C@H]2C)cc1`, the protection from cytokine-induced ATP loss is 3.7% (inactive).
Then `O=C(NO)c1cccc(C(=O)N/N=C/c2c(F)c(F)c(F)c(F)c2F)c1`, with -2.52% (inactive); and `O=C(NO)c1ccc(C(=O)N/N=C/c2cc(Br)cc(Br)c2O)cc1`, with 29.8% (inactive).
For the compound `Cc1ccc(S(=O)(=O)Nc2ccc3c(c2)C(=O)N([C@H](C)CO)C[C@H](C)[C@H](CN(C)Cc2ccccc2)OCCCC[C@@H](C)O3)cc1`, the protection from cytokine-induced ATP loss is -2.3% (inactive).
Then `C[C@H]1CN([C@@H](C)CO)C(=O)c2cc(NS(=O)(=O)c3ccc(Cl)cc3)ccc2O[C@H]1CN(C)Cc1ccc(Oc2ccccc2)cc1`, with -11.4% (inactive); and `CC(C)NC(=O)Nc1ccc2c(c1)C(=O)N([C@@H](C)CO)C[C@H](C)[C@@H](CN(C)S(C)(=O)=O)O2`, with 2.67% (inactive).
`C[C@H](CO)N1C[C@H](C)[C@@H](CN(C)Cc2ccc(Cl)c(Cl)c2)Oc2ccc(NS(=O)(=O)c3ccccc3)cc2C1=O`: the protection from cytokine-induced ATP loss was -24.5% (inactive).
As to `Cc1noc(C)c1S(=O)(=O)N(C)C[C@@H]1Oc2c(NS(=O)(=O)c3cn(C)cn3)cccc2C(=O)N([C@@H](C)CO)C[C@H]1C`, the protection from cytokine-induced ATP loss was 4.74% (inactive).

The record behind these values is PubChem BioAssay AID488910 (Broad Institute, 2010).
